Statin myotox sup: protects C2C12 myotubes from simvastatin toxicity; rescue of ATP level, % at 7.49 µM; AID 602340; actives 0.78% (n = 330,000); ATP luminescence, 48 h; scaled: DMSO 0, geranylgeraniol control 100;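 active means mean ATP rescue above about 67%, or every replicate alone reaching that limit, limit read from the data, passing the limit was not always enough; inconclusive means no clear call, values can overlap the other calls; inactive means mean under the limit and some replicate under it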;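 further: myotubes were challenged with 10 µM simvastatin during compound exposure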
Efflux pump inh: antifungal efflux pump inhibition, Nile Red retention | S. cerevisiae Candida pump triplex | inhibition, % at 10 µM | actives 0.44% (n = 330,000) | AID 485275;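 active means plate passing quality check with inhibition over a set limit, or well fluorescence over plate mean plus 4 SD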;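 further: Nile Red retained in pooled yeast measured as flow cytometry median fluorescence; higher means more Nile Red kept so more efflux inhibition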
Cneo AK release: causes C. neoformans cell lysis. lysis activity, % at 15 µM. AID 651654. actives 0.2% (n = 360,000). adenylate kinase release luminescence, 4 h; normalised: neutral wells 0, clomiphene wells 100;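 active means mean lysis activity across replicates of at least 80%, whatever share of replicates individually reach that level; inactive means mean lysis activity below 80%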
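read-out = cell lysis signal | test system = log-phase Cryptococcus neoformans yeast cells | input = cells at 5 × 10^6 per mL | medium = fresh YPD growth medium | signal = luminescent adenylate kinase detection reagent | timing = 4 h at 37 °C static, read 1 h later | dosing = single dose | controls = Clomiphene as positive lysis control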
SUMO Mot1 rescue: blocks SUMOylation pathway, rescuing yeast Mot1-301 growth; S. cerevisiae Mot1-301 growth rescue, ATP luminescence, 38.5C; percent above DMSO median, 100 means doubled; actives 1% (n = 320,000); AID 2716; growth rescue, % at 18.8 µM;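 active means every valid replicate shows activation above 250% relative to neutral control wells; inactive means the rest, any valid replicate at or below 250%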
Numbers stand for hits; . = inactive; ? = inconclusive; / = no result shown; + = active, no number. The list is not random: actives were taken first. Their share in the collection is about 1.8%.

SMILES | Statin myotox sup | Efflux pump inh | Cneo AK release | SUMO Mot1 rescue
CCOc1ccc(S(=O)(=O)Nc2ccc(S(=O)(=O)N3CCCCC3)cc2)cc1 | . | . | . | .
C[C@H](CO)N1C[C@H](C)[C@H](CN(C)CC2CC2)OCCCC[C@H](C)Oc2ccc(NC(=O)c3ccccc3)cc2C1=O | / | / | . | /
C[C@H]1CN([C@@H](C)CO)C(=O)Cc2cc(NC(=O)CCCCCC(=O)Nc3ccccc3N)ccc2O[C@H]1CN(C)Cc1ccccc1 | 73 | / | . | /
CC(=O)Nc1ccc(/C=N/N2C(=O)NC(C)(c3ccc(OC(F)F)cc3)C2=O)cc1 (stereo not given) | / | . | / | .
Cc1noc(C)c1NC(=O)N(C)C[C@H]1OCCCC[C@@H](C)Oc2ccc(NS(=O)(=O)c3c(C)noc3C)cc2C(=O)N([C@H](C)CO)C[C@H]1C | . | / | . | /
CCOC(=O)C1CCN(C(=O)c2c(-c3c(Cl)cccc3Cl)noc2C)CC1 | 93 | . | . | .
O=C(Nc1cccnc1)c1cccnc1Cl | . | . | . | 339
COc1ccccc1CNC(=O)C[C@@H]1CC[C@H]2[C@@H](COC[C@H](O)CN2C(=O)Nc2ccc(F)cc2)O1 | . | / | . | /
Cc1ccc(-c2nc(NC(=O)CSc3nnc(C)s3)ns2)cc1 | . | . | . | .
CCOc1ccccc1NC(=O)CSc1nnc(-c2ccco2)n1Cc1ccco1 | . | . | . | .
CC(C)CC(c1nnnn1C1CCCC1)N1CCN(c2ccccc2F)CC1 (stereo not given) | 117 | . | . | .
O=C(Nc1cccs1)NC1CCCC1 | 109 | . | . | .
N#Cc1ccc(-c2ccc3c(c2)[C@H]2[C@H](CCN2C(=O)Cc2ccccc2)[C@@H](CO)N3)cc1 | . | / | 95 | /
COCC#Cc1ccc2c(c1)O[C@H](CN(C)Cc1ccccc1)[C@H](C)CN([C@@H](C)CO)S2(=O)=O | . | / | . | /
CCN(C[C@@H]1N[C@H](CO)[C@H]1c1ccc(-c2cccc(F)c2)cc1)C(=O)COC | . | / | . | /
N#C[C@@H]1[C@@H](c2ccc(-c3ccc(F)cc3)cc2)[C@H](CO)N1C(=O)Cc1ccccc1 | 75 | / | . | /
O=C(C[C@@H]1C[C@@H]2c3cc(NS(=O)(=O)c4ccc(F)cc4)ccc3O[C@@H]2[C@H](CO)O1)N1CCc2ccccc2C1 | . | / | . | /
COc1ccc(S(=O)(=O)Nc2ccc3c(c2)C(=O)N([C@@H](C)CO)C[C@@H](C)[C@@H](CN(C)S(=O)(=O)c2ccc(F)cc2)OCCCC[C@@H](C)O3)cc1 | 133 | / | . | /
CCCCCC1(C)NC(=S)N(c2ccccc2)N1 (stereo not given) | / | . | / | 300
Cn1nc(C(=O)Nc2ccc(S(=O)(=O)N3CCCCC3)cc2)ccc1=O | 96.3 | . | . | .
Cc1ccc(Cl)cc1-n1ncc2c(NNC(=O)c3ccco3)ncnc21 | . | . | . | 348
CCCCCCCNC(=O)C1(CC2CC(c3ccc(Cl)cc3)=NO2)CCN(C(=O)OC(C)(C)C)CC1 (stereo not given) | 121 | . | . | .
Cc1cc(Nc2c(C)n(C)n(-c3ccccc3)c2=O)n2c(nc3ccccc32)c1C#N | . | . | . | .
C/C=C/c1ccc2c(c1)O[C@H](CN(C)C(=O)CC)[C@@H](C)CN([C@@H](C)CO)S2(=O)=O | . | / | . | /
C[C@@H]1CN([C@H](C)CO)C(=O)Cc2cc(NC(=O)CCCCCC(=O)Nc3ccccc3N)ccc2O[C@@H]1CN(C)Cc1ccc(Oc2ccccc2)cc1 | . | / | . | /
SMILES | Statin myotox sup | Efflux pump inh | Cneo AK release | SUMO Mot1 rescue
COc1ccc(CN2CCn3ncc(C(=O)Nc4cccc(C)c4)c3C2=O)cc1 | 124 | . | . | .
C1CN(CC23CC4CC(CC(C4)C2)C3)CCO1 | / | . | . | 344
CCn1c(N)c(C(=O)N2CCOCC2)sc1=S | 129 | . | . | .
CCOC(=O)Nc1ccc(C)cc1Br | 108 | . | . | .
CC(C)=C[C@@H]1C[C@H](C)[C@H]2CC[C@H](C)c3c(O[C@@H]4O[C@@H](C)[C@@H](O)[C@@H](O)[C@@H]4O)c(O)c(C)c1c32 | . | . | . | .
O=C(COC(=O)c1c(F)cccc1F)Nc1ccc2[nH]c(=O)[nH]c2c1 | / | . | / | .
COc1ccc(OC2CCN(S(=O)(=O)c3cccc(F)c3)CC2)cc1 | . | . | . | .
COc1ccc(S(=O)(=O)N2CCCCC2)cc1NC(=O)CSc1ncccn1 | . | . | . | .
CCOC(=O)c1cc(=O)n2nc(-c3ccccc3F)nc2s1 | / | . | / | .
Cc1nc(N)sc1-c1csc(N(C)c2ccc(O)cc2)n1 | 94 | . | . | .
O=C(c1ccccc1)N(Cc1ccc(F)cc1)Cc1nc2ccccc2c(=O)[nH]1 | . | . | . | .
CNC(=O)C[C@@H]1CC[C@@H]2[C@H](COC[C@H](O)CN2S(=O)(=O)c2cccc(Cl)c2)O1 | . | / | 100 | /
CCOC(=O)C1=C(CSc2nc(-c3ccncc3)ccc2C#N)OC(N)=C(C#N)C1c1cccnc1 (stereo not given) | . | . | . | .
CC(C)C(NC(=O)C12CC3CC(CC(C3)C1)C2)C(=O)NC1=NCCS1 (stereo not given) | / | . | / | /
CN1CCN(C(=O)c2cnn(-c3ccccc3)c2NC(=O)c2ccccc2Br)CC1 | . | . | . | 331
CCC(C)Nc1cc(C)nc2ncnn12 (stereo not given) | / | . | / | +
Cc1ccc(S(=O)(=O)N2CC(=O)NC(=O)C2)cc1 | . | . | . | .
COc1cccc(C(=O)Nc2ccccc2C(=O)N2CCCC2)c1 | 100 | . | . | .
COc1ccccc1C(=O)NCC(=O)NC(C)CCc1ccccc1 (stereo not given) | . | . | . | 340
COc1ccc(S(=O)(=O)Nc2ccc3c(c2)C(=O)N([C@@H](C)CO)C[C@@H](C)[C@@H](CN(C)S(=O)(=O)c2cccs2)OCCCC[C@H](C)O3)cc1 | 91 | / | . | /
CCCCCCCNc1cccc(C)c1 | . | . | / | .
Cc1ccc(OS(=O)(=O)c2ccccc2)c(/C=N/N=C2\NC(=O)C(C)S2)c1 (stereo not given) | 134 | . | . | .
Oc1ccc(Br)cc1CNc1cccc2cccnc12 | 83 | . | . | .
C[C@@H](NC(=O)C[C@H]1CC[C@@H]2[C@H](COC[C@@H](O)CN2Cc2cc(F)ccc2F)O1)c1ccccc1 | . | / | . | /
CO[C@@H]1CN(C)C(=O)c2ccc(NC(=O)NC(C)C)cc2OC[C@H](C)NC[C@@H]1C | . | / | 82 | /
SMILES | Statin myotox sup | Efflux pump inh | Cneo AK release | SUMO Mot1 rescue
CCCC(c1nnnn1Cc1ccc(OC)cc1)N1CCN(c2ccccc2)CC1 (stereo not given) | 137 | / | . | /
C[C@@H](NC(=O)C[C@@H]1CC[C@H](NC(=O)C2CCC2)[C@H](CO)O1)c1ccccc1 | . | / | . | /
CCCCOC(=O)CSc1nc(N)c(C#N)c(-c2ccc(OC)cc2)c1C#N | 90.2 | . | . | .
CC(C)(C)c1nnc(NC(=O)CCC2CCCCC2)s1 | . | / | . | /
CN(c1ccccc1)S(=O)(=O)c1ccc(NC(=S)NC(=O)C2CC2)cc1 | / | . | / | .
COc1cccc2c(=O)c3ccoc3n(C)c12 | . | . | . | 350
C[C@H](CO)N1C[C@H](C)[C@@H](CN(C)S(C)(=O)=O)Oc2cc(C#Cc3ccccc3)ccc2S1(=O)=O | . | / | 91 | /

Compound activity from PubChem BioAssay.
